Measurements as given in ChEMBL document CHEMBL1136923, “Highly potent, orally available anti-inflammatory broad-spectrum chemokine inhibitors” (J Med Chem, 2009).

Key:
[1] = molecular target: C-C chemokine receptor type 2 (Homo sapiens) (UniProt P41597); test: Antagonist activity at CCR2 in human THP1 cells assessed as inhibition of CCL2-induced chemotaxis after 2 hrs by microtiter format trans-well migration assay; format: functional, cell-based; details: THP-1
Procedure, shortened: (§1)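 Microtiter trans-well migration assay in Gey's balanced salt solution with 1 mg/mL endotoxin-free BSA, no fetal calf serum. Migration ran 2 h at 37 °C. Compounds dissolved in DMSO and added to both top and bottom compartments, final DMSO 1%.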

[2] = molecular target: C-C chemokine receptor type 2 (Homo sapiens) (UniProt P41597); test: Antagonist activity at CCR2 in human THP1 cells assessed as inhibition of CCL2-induced chemotaxis at 1000 nM after 2 hrs by microtiter format trans-well migration assay; format: functional, cell-based; details: THP-1; procedure, shortened: as §1
[3] = molecular target: C-C chemokine receptor type 2 (Homo sapiens) (UniProt P41597); test: Antagonist activity at CCR2 in human THP1 cells assessed as inhibition of CCL2-induced chemotaxis at 100 nM after 2 hrs by microtiter format trans-well migration assay; format: functional, cell-based; details: THP-1; procedure, shortened: as §1
[4] = molecular target: C-C chemokine receptor type 2 (Homo sapiens) (UniProt P41597); test: Antagonist activity at CCR2 in human THP1 cells assessed as inhibition of CCL2-induced chemotaxis at 10 nM after 2 hrs by microtiter format trans-well migration assay; format: functional, cell-based; details: THP-1; procedure, shortened: as §1
[5] = molecular target: C-C chemokine receptor type 2 (Homo sapiens) (UniProt P41597); test: Antagonist activity at CCR2 in human THP1 cells assessed as inhibition of CCL2-induced chemotaxis at 1 nM after 2 hrs by microtiter format trans-well migration assay; format: functional, cell-based; details: THP-1; procedure, shortened: as §1
[6] = molecular target: C-C chemokine receptor type 2 (Homo sapiens) (UniProt P41597); test: Antagonist activity at CCR2 in human THP1 cells assessed as inhibition of CCL2-induced chemotaxis at 0.1 nM after 2 hrs by microtiter format trans-well migration assay; format: functional, cell-based; details: THP-1; procedure, shortened: as §1
[7] = molecular target: C-C chemokine receptor type 2 (Homo sapiens) (UniProt P41597); test: Antagonist activity at CCR2 in human THP1 cells assessed as inhibition of CCL2-induced chemotaxis at 0.01 nM after 2 hrs by microtiter format trans-well migration assay; format: functional, cell-based; details: THP-1; procedure, shortened: as §1
Mus musculus [8] = test: Antiinflammatory activity in sc dosed mouse assessed as inhibition of LPS-induced TNFalpha upregulation measured 2 hrs after LPS challenge; format: functional
Mus musculus [9] = test: Antiinflammatory activity in sc dosed mouse assessed as inhibition of LPS-induced TNFalpha upregulation measured 2 hrs after LPS challenge relative to control; format: functional
Procedure, shortened: (§2)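 Murine sublethal LPS endotoxemia screen. LPS is injected intraperitoneally and serum TNF-α is measured 2 h later as the end point. Compound is given subcutaneously or orally in a vehicle of 0.6% DMSO plus 1% carboxymethylcellulose (final concentrations) in sterile water. Values are % relative to control.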

Mus musculus [10] = test: Antiinflammatory activity in po dosed mouse assessed as inhibition of LPS-induced TNFalpha upregulation measured 2 hrs after LPS challenge; format: functional
Mus musculus [11] = test: Antiinflammatory activity in po dosed mouse assessed as inhibition of LPS-induced TNFalpha upregulation measured 2 hrs after LPS challenge relative to control; format: functional; procedure, shortened: as §2
Mus musculus [12] = test: Antiinflammatory activity in mouse assessed as inhibition of LPS-induced TNFalpha upregulation at […], sc measured 2 hrs after LPS challenge; format: functional
Procedure, shortened: (§3)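 Murine sublethal endotoxemia: LPS given intraperitoneally, with serum TNF-α measured 2 h after the LPS injection as the end point. Compound was given subcutaneously or orally. Vehicle was 0.6% DMSO and 1% carboxymethylcellulose (final concentrations) in sterile water. Effect is reported as % relative to control.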

Mus musculus [13] = test: Antiinflammatory activity in mouse assessed as inhibition of LPS-induced TNFalpha upregulation at 0.0055 ug, sc measured 2 hrs after LPS challenge; format: functional; procedure, shortened: as §3
Mus musculus [14] = test: Antiinflammatory activity in mouse assessed as inhibition of LPS-induced TNFalpha upregulation at 0.013 ug, sc measured 2 hrs after LPS challenge; format: functional; procedure, shortened: as §3
Mus musculus [15] = test: Antiinflammatory activity in mouse assessed as inhibition of LPS-induced TNFalpha upregulation at 0.00013 mg, sc measured 2 hrs after LPS challenge; format: functional
Procedure, shortened: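 Murine sublethal endotoxemia: LPS given intraperitoneally, serum TNF-α measured 2 h after LPS injection. Compound vehicle 0.6% DMSO plus 1% carboxymethylcellulose (final concentrations) in sterile water.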

Mus musculus [16] = test: Antiinflammatory activity in mouse assessed as inhibition of LPS-induced TNFalpha upregulation at 0.0013 mg, sc measured 2 hrs after LPS challenge; format: functional; procedure, shortened: as §3
Mus musculus [17] = test: Antiinflammatory activity in mouse assessed as inhibition of LPS-induced TNFalpha upregulation at 0.013 mg, sc measured 2 hrs after LPS challenge; format: functional; procedure, shortened: as §3
Mus musculus [18] = test: Antiinflammatory activity in mouse assessed as inhibition of LPS-induced TNFalpha upregulation at 450 pg, po measured 2 hrs after LPS challenge; format: functional; procedure, shortened: as §3
Mus musculus [19] = test: Antiinflammatory activity in mouse assessed as inhibition of LPS-induced TNFalpha upregulation at 0.0023 ug, po measured 2 hrs after LPS challenge; format: functional; procedure, shortened: as §3
Mus musculus [20] = test: Antiinflammatory activity in mouse assessed as inhibition of LPS-induced TNFalpha upregulation at 0.016 ug, po measured 2 hrs after LPS challenge; format: functional; procedure, shortened: as §3
Mus musculus [21] = test: Antiinflammatory activity in mouse assessed as inhibition of LPS-induced TNFalpha upregulation at 0.057 ug, po measured 2 hrs after LPS challenge; format: functional; procedure, shortened: as §3
Mus musculus [22] = test: Antiinflammatory activity in mouse assessed as inhibition of LPS-induced TNFalpha upregulation at 0.61 ug, po measured 2 hrs after LPS challenge; format: functional; procedure, shortened: as §3
Mus musculus [23] = test: Antiinflammatory activity in mouse assessed as inhibition of LPS-induced TNFalpha upregulation at 0.016 mg, po measured 2 hrs after LPS challenge; format: functional; procedure, shortened: as §3
[24] = Half life in Sprague-Dawley rat at 1 mg/kg, iv administered as single dose; format: ADME, organism-based; set-up: dose 1 mg/kg, route intravenous; details: in vivo
Procedure, shortened: (§4)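 Male Sprague-Dawley rats, three per compound, receive a single intravenous dose in 5% DMSO in 0.9% saline. Food and water are given ad libitum. Plasma is taken at 5, 15, 30, 60, 120, 180, 240 and 480 min. Drug is measured by LC/MS/MS after extraction with 0.1% formic acid in acetonitrile. The curve is back-extrapolated to time zero assuming an initial volume of 0.26 L/kg.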

[25] = Clearance in Sprague-Dawley rat at 1 mg/kg, iv administered as single dose; format: ADME, organism-based; set-up: dose 1 mg/kg, route intravenous; details: in vivo; procedure, shortened: as §4
[26] = Volume of distribution at steady state in Sprague-Dawley rat at 1 mg/kg, iv administered as single dose; format: ADME, organism-based; set-up: dose 1 mg/kg, route intravenous; details: in vivo, read-out: Vdss; procedure, shortened: as §4
[27] = AUC (0 to t) in Sprague-Dawley rat at 1 mg/kg, iv administered as single dose; format: ADME, organism-based, Plasma; set-up: dose 1 mg/kg, route intravenous; details: Sprague-Dawley, plasma
Procedure, shortened: (§5)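 Male Sprague-Dawley rats, three per compound per route, single dose. IV vehicle 5% DMSO in 0.9% saline; oral gavage vehicle 1% carboxymethylcellulose in 0.9% saline; fed ad libitum. Plasma taken 5–480 min post-dose, extracted with 0.1% formic acid in acetonitrile, quantified by LC/MS/MS (positive mode). AUC(0–t) by linear/log trapezoidal rule; IV curve back-extrapolated assuming initial volume 0.26 L/kg.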

[28] = Fractional bioavailability in Sprague-Dawley rat at 3 mg/kg, po administered as single dose; format: ADME, organism-based; details: in vivo
Procedure, shortened: (§6)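 Male Sprague-Dawley rats, three per compound, receive a single oral dose by gavage in 1% carboxymethylcellulose in 0.9% saline, with food and water ad libitum. Plasma is sampled from 5 to 480 min and drug is quantified by positive-mode LC/MS/MS after acetonitrile/formic acid extraction. The lower limit of quantitation is about 2 ng/mL. Exposure is AUC(0→t) by the linear/log trapezoidal rule, and F is oral fractional bioavailability.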

[29] = Half life in Sprague-Dawley rat at 3 mg/kg, po administered as single dose; format: ADME, organism-based; set-up: dose 3 mg/kg, route oral; details: in vivo; procedure, shortened: as §6
[30] = Cmax in Sprague-Dawley rat at 3 mg/kg, po administered as single dose; format: ADME, organism-based; set-up: dose 3 mg/kg, route oral; details: in vivo; procedure, shortened: as §6
[31] = AUC (0 to t) in Sprague-Dawley rat at 3 mg/kg, po administered as single dose; format: ADME, organism-based; set-up: dose 3 mg/kg, route oral; details: plasma; procedure, shortened: as §5
Mus musculus [32] = test: Antiinflammatory activity in mouse assessed as inhibition of LPS-induced TNFalpha upregulation at 300 pg, sc measured 2 hrs after LPS challenge; format: functional
Procedure, shortened: (§7)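 Sublethal murine endotoxemia with LPS given intraperitoneally. Compound was given subcutaneously in vehicle of 0.6% DMSO and 1% carboxymethylcellulose (final concentrations) in sterile water. Serum TNF-α was measured 2 h after LPS injection. Values are expressed as % relative to control.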

Mus musculus [33] = test: Antiinflammatory activity in mouse assessed as inhibition of LPS-induced TNFalpha upregulation at 0.003 ug, sc measured 2 hrs after LPS challenge; format: functional; procedure, shortened: as §3
Mus musculus [34] = test: Antiinflammatory activity in mouse assessed as inhibition of LPS-induced TNFalpha upregulation at 0.03 ug, sc measured 2 hrs after LPS challenge; format: functional; procedure, shortened: as §3
Mus musculus [35] = test: Antiinflammatory activity in mouse assessed as inhibition of LPS-induced TNFalpha upregulation at 0.3 ug, sc measured 2 hrs after LPS challenge; format: functional; procedure, shortened: as §3
Mus musculus [36] = test: Antiinflammatory activity in mouse assessed as inhibition of LPS-induced TNFalpha upregulation at 0.003 mg, sc measured 2 hrs after LPS challenge; format: functional; procedure, shortened: as §3
Mus musculus [37] = test: Antiinflammatory activity in mouse assessed as inhibition of LPS-induced TNFalpha upregulation at 0.015 mg, sc measured 2 hrs after LPS challenge; format: functional; procedure, shortened: as §7
Mus musculus [38] = test: Antiinflammatory activity in mouse assessed as inhibition of LPS-induced TNFalpha upregulation at 0.03 mg, sc measured 2 hrs after LPS challenge; format: functional; procedure, shortened: as §7
Mus musculus [39] = test: Antiinflammatory activity in mouse assessed as inhibition of LPS-induced TNFalpha upregulation at 0.06 mg, sc measured 2 hrs after LPS challenge; format: functional; procedure, shortened: as §7
Mus musculus [40] = test: Antiinflammatory activity in mouse assessed as inhibition of LPS-induced TNFalpha upregulation at 0.12 mg, sc measured 2 hrs after LPS challenge; format: functional; procedure, shortened: as §7

Chain of C-C chemokine receptor type 2 (Homo sapiens) (P41597 whole entry, looked up): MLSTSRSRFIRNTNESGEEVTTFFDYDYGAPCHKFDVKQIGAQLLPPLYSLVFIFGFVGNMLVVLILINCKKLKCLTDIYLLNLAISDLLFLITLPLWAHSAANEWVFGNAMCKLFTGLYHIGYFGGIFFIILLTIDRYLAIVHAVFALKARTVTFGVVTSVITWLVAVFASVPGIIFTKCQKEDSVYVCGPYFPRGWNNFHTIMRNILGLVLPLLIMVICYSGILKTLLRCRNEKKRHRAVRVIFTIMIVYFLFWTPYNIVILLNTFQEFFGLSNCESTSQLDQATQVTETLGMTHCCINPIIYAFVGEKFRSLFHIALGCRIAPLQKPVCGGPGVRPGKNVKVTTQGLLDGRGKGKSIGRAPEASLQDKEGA

Structure (SMILES): CC(C)(C)C(=O)N[C@H]1CCCCNC1=O
- ED50 [1]: 0.04 nM
- inhibition [2]: 102%
- inhibition [3]: 101%
- inhibition [4]: 102%
- inhibition [5]: 101%
- inhibition [6]: 80%
- inhibition [7]: 33%
- ED50 (Mus musculus [8]): 0.1 µg/kg
- inhibition (INH) (Mus musculus [9]): 90%
- ED50 (Mus musculus [10]): 0.1 µg/kg
- inhibition (INH) (Mus musculus [11]): 80%
- inhibition (INH) (Mus musculus [12]): 44%
- inhibition (INH) (Mus musculus [13]): 73%
- inhibition (INH) (Mus musculus [14]): 80%
- inhibition (INH) (Mus musculus [15]): 81%
- inhibition (INH) (Mus musculus [16]): 94%
- inhibition (INH) (Mus musculus [17]): 91%
- inhibition (INH) (Mus musculus [18]): 43%
- inhibition (INH) (Mus musculus [19]): 41%
- inhibition (INH) (Mus musculus [20]): 70%
- inhibition (INH) (Mus musculus [21]): 76%
- inhibition (INH) (Mus musculus [22]): 80%
- inhibition (INH) (Mus musculus [23]): 83%
- half-life [24]: 2.02 h
- clearance [25]: 6.8 mL/min/kg
- Vd [26]: 0.7 L/kg
- AUC(0-t) [27]: 3860 ng·h/mL
- bioavailability [28]: 71%
- half-life [29]: 2.8 h
- Cmax [30]: 989 ng/mL
- AUC(0-t) [31]: 8220 ng·h/mL

Structure (SMILES): C[C@@H]1C[C@H]2[C@@H]3CCC4=CC(=O)C=C[C@]4(C)[C@@]3(F)[C@@H](O)C[C@]2(C)[C@@]1(O)C(=O)CO [DEXAMETHASONE]
- ED50 (Mus musculus [8]): 3 µg/kg
- inhibition (INH) (Mus musculus [9]): 90%
- inhibition (INH) (Mus musculus [32]): 24%
- inhibition (INH) (Mus musculus [33]): 31%
- inhibition (INH) (Mus musculus [34]): 33%
- inhibition (INH) (Mus musculus [35]): 69%
- inhibition (INH) (Mus musculus [36]): 75%
- inhibition (INH) (Mus musculus [37]): 84%
- inhibition (INH) (Mus musculus [38]): 90%
- inhibition (INH) (Mus musculus [39]): 87%
- inhibition (INH) (Mus musculus [40]): 88%
